PGC1a Ac signal = raises PGC1a acetylation signal in U2OS cells. U2OS PGC1a acetylation AlphaScreen, overnight. activation, % at 15.6 µM. 350,000 compounds, 0.21% hits;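 active = every replicate reaching activation of at least 50%, whatever the mean replicate activation; inconclusive = replicates that disagree or another doubt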;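 also: hits raise the AlphaScreen acetylation signal above neutral controls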
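System – flag-PGC1a/GCN5 U2OS cells · Quantity – 7000 U2OS cells per well · Signal – AlphaScreen proximity luminescence, anti-acetyl-lysine antibody · Schedule – overnight compound treatment, 37 °C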
G6PC hep suppr = PGC-1a acetylation activators affecting G6PC expression in hepatocytes; shares compounds with PGC1a Ac signal; G6PC suppression (normalized activity, % of positive control; higher = more suppression), % at 26 µM; primary mouse hepatocytes, G6PC mRNA qPCR, forskolin; 240 tested, under 10 active;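 active = dose curves showing G6PC suppression whose half-maximal dose is at most twice the top valid dose; inconclusive = flat curves with moderate negative activity, or unreliable fits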;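 also: G6PC expression relative to GAPDH housekeeping gene as delta delta Ct; 0% = median of neutral control wells and 100% = median of positive control wells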
PCK1 hep suppr = PGC-1a acetylation activator altering hepatocyte PCK1 expression; shares compounds with PGC1a Ac signal; primary mouse hepatocytes, PCK1 mRNA qPCR, forskolin-stimulated; PCK1 expression decrease, unspecified at 26 µM; 230 tested, under 10 active;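 active = compounds lowering PCK1 expression whose fitted half-maximal concentration is at most twice the top tested dose; inconclusive = flat fit with moderate opposite-direction effect, or poor fit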;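 also: values are delta delta Ct of PCK1 relative to GAPDH; higher delta delta Ct means lower PCK1 expression so positive values indicate hits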
Hep PGC-1a down = PGC-1a acetylation activator altering hepatocyte PGC-1a expression; primary mouse hepatocytes, PGC-1a mRNA qPCR, forskolin; top dose 26 µM; shares compounds with PGC1a Ac signal; max activity (PGC-1a expression decrease), %; 240 tested, under 10 active;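 active = compound lowering PGC-1a expression with fitted half-maximal concentration at most twice its top tested dose; inconclusive = flat curve with moderate opposite-direction effect, or poor fit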;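 also: 0% = neutral control wells median and 100% = positive control wells median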
An asterisk follows results filed as active; i = inactive; ? = inconclusive; nt = no result given; [ ] = dose if it differs, or a comment. A selection follows.

SMILES	PGC1a Ac signal	G6PC hep suppr	PCK1 hep suppr	Hep PGC-1a down
Cc1ccccc1OCC(=O)OCC(=O)NCc1ccc2c(c1)OCO2	68.2*	nt	nt	nt
CCNC(=S)N1C2CCC1CC(NC(=O)NC1CCCCC1)C2 (centres undefined)	-48.2	nt	nt	nt
CN1CCN(C/C(=C2/N=C(c3ccccc3)OC2=O)N(C)C)CC1	-50.8	nt	nt	nt
O=C(CC1CC1)N[C@@H]1CC[C@@H](CCNS(=O)(=O)c2ccc(Cl)cc2)O[C@@H]1CO	-55.8	nt	nt	nt
CS(=O)c1nc(-c2ccc(Br)cc2)cc(-c2ccccc2)c1C#N (centres undefined)	-90.7	nt	nt	nt
COc1ccc(NC(=O)N[C@@H]2CC[C@H](CCn3cc(-c4ccccc4F)nn3)O[C@H]2CO)cc1	-61.6	nt	nt	nt
CC1(C)CC(=O)C=C(NCc2ccco2)C1	-40.3	nt	nt	nt
O=C(CC(CC(=O)c1ccc(Br)cc1)c1cccnc1)c1ccc(Br)cc1	-50.3	nt	nt	nt
CCCCN(c1ccccc1)c1ncnc(N)c1[N+](=O)[O-]	-52.0	nt	nt	nt
CC(C)(C)Cc1nnc(NS(=O)(=O)c2ccc(F)cc2)s1	-43.4	nt	nt	nt
C[C@H]1CCCCO[C@@H](CN(C)C(=O)c2ccccc2)[C@@H](C)CN([C@@H](C)CO)C(=O)c2cc(NC(=O)Nc3ccc(F)cc3)ccc2O1	-42.5	nt	nt	nt
O=C(Nc1cnc2ccccc2c1)c1cccnc1	267.2*	nt	-14.8	-29.5
COc1cccc(CN2CCC(CO)(CC3CCCCO3)CC2)c1 (centres undefined)	-99.9	nt	nt	nt
Fc1cccc(CN2C[C@@H]3N[C@H](C2)C3c2ccc(-c3ccccc3)cc2)c1 (some centres undefined)	-96.9	nt	nt	nt
O=C(c1cc(-c2ccccc2)nc2ccccc12)N1N=C(C(F)F)CC1(O)C(F)F (centres undefined)	-38.2	nt	nt	nt
COc1ccc(Cc2nc(-c3ccc(NC(=O)c4cccnc4)cc3)no2)cc1	239.7*	-23.2	-4.36	102.3
Cc1noc(C)c1S(=O)(=O)Nc1ccc2c(c1)C(=O)N([C@@H](C)CO)C[C@@H](C)[C@@H](CN(C)Cc1ccc3c(c1)OCO3)OCCCC[C@@H](C)O2	-41.1	444.3	230	?
Cc1ccc(-c2nc(NC(=O)c3nn(C)cc3[N+](=O)[O-])sc2C)cc1	-95.7	nt	nt	nt
Cn1ncc2c(O/N=C(\N)c3ccc(C(C)(C)C)cc3)ncnc21	-95.9	nt	nt	nt
CCCCCOC(=O)Cc1c(O)c2ccccc2n(C)c1=O	-42.8	-30.1	-15.6	-27.3
O=C(Cc1ccccn1)NCC[C@@H]1CC[C@@H](NC(=O)Nc2ccc(C(F)(F)F)cc2)[C@@H](CO)O1	-45.5	nt	nt	nt
CC(C)CC(NC(=O)c1ccc(Cl)cc1)C(=O)OCC(=O)c1ccc2c(c1)NC(=O)CO2 (centres undefined)	-56.7	nt	nt	nt
Fc1ccc(CNC(=S)NCc2ccc(F)cc2)cc1	-87.1	nt	nt	nt
COc1ccc(CCNC(=O)c2cc(-c3ccco3)on2)cc1OC	87.4*	-12.0	-7.11	?
CCCCOc1ccc(/C=C/C(=O)OCC(=O)c2c(N)n(C)c(=O)n(C)c2=O)cc1OCC	-46.8	nt	nt	nt
SMILES	PGC1a Ac signal	G6PC hep suppr	PCK1 hep suppr	Hep PGC-1a down
C[C@@H]1CN([C@@H](C)CO)C(=O)c2cc(NC(=O)c3ccncc3)ccc2O[C@@H](C)CCCCO[C@@H]1CN(C)Cc1ccncc1	-46.2	nt	nt	nt
O=S(=O)(Nc1cccc(CCc2ccccn2)c1)c1ccc2ccccc2c1	-44.3	nt	nt	nt
Cc1ccc(N2CCN(CC(O)COC3CCCCC3)CC2)cc1 (centres undefined)	82.0*	nt	nt	nt
CCOC(=O)C(CC)(CC)C(=O)/C=C/c1ccc(Br)cc1	-56.7	nt	nt	nt
COC(=O)COc1c(/C=C\c2nc(O)c([N+](=O)[O-])c(=O)[nH]2)cccc1OC	-55.0	nt	nt	nt
OC(c1cc(-c2ccc(Cl)cc2)nc2ccccc12)C1CCCCN1 (centres undefined)	?	213.0	44.6	36.8
Cc1nc2ccccn2c1C(=O)/C=C/c1ccc(F)cc1	-40.9	nt	nt	nt
CO[C@H]1CN(C)C(=O)c2cc(NC(=O)c3ccccc3F)ccc2OC[C@@H](C)N(C(C)=O)C[C@@H]1C	-130.3	nt	nt	nt
C[C@@H]1CCCCO[C@H](CN(C)C(=O)Cc2ccccc2)[C@H](C)CN([C@@H](C)CO)C(=O)c2cc(N(C)C)ccc2O1	-54.1	nt	nt	nt
COc1cc(NC(=S)NN2CCOCC2)cc(OC)c1	-60.6	nt	nt	nt
Cc1ccc(-c2nc(NC(=O)c3nn(C)cc3[N+](=O)[O-])sc2C)cc1C	-91.2	nt	nt	nt
O=C(CN1CCC(n2c(=O)[nH]c3ccccc32)CC1)NCc1ccc(Cl)s1	nt	-13.8	-6.26	15.1
Cc1ccc2[nH]c(=O)c(CN(Cc3ccc4c(c3)OCO4)Cc3nnnn3C3CCCC3)cc2c1	58.3*	26.8	85.4	64.7

Bioassay records (PubChem)
